Screens as filed in PubChem BioAssay.
Most compounds without a hit are left out; they make up all but 3.7% or so of the library.
eIF4E-4G inh: blocks eIF4E binding to eIF4G; TR-FRET eIF4E-eIF4GI(517-606) binding, 2 h; inhibition, % at 21.7 µM; actives 0.37% (n = 220,000); AID 782;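 further: 0% = full FRET control wells and 100% = background wells lacking eIF4GI fragment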
14-3-3 Bad PPI: disrupts binding of bovine 14-3-3 zeta to phospho-Bad peptide; P63103; actives 0.71% (n = 220,000); TR-FRET 14-3-3zeta/Dy647-pBad peptide displacement, 1 h; inhibition, % at 21.7 µM;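 active means inhibition above about 70%, limit read from the data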;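 further: 0% = full 14-3-3 plus peptide FRET controls and 100% = background without 14-3-3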
EBV gp42 inh: blocks Epstein-Barr virus glycoprotein 42 binding; Q1HVG2; Fluorescence polarization binding assay, mP read-out; inhibition, % (tested at 21.74 µM); actives 0.42% (n = 220,000); AID 1085; in the data active means inhibition above about 50%
RBBP9 inh: blocks human serine hydrolase RBBP9; actives 0.2% (n = 220,000); recombinant RBBP9, FP-Rh probe fluorescence polarization; inhibition, % at 7.94 µM; O75884;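 active means inhibition above the campaign mean of all tested compounds plus 3 SD, cut at about 14% in these data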;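 further: plate controls were DMSO wells with RBBP9 for no effect and wells lacking RBBP9 protein for full effect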
Target sequence (O75884 whole entry, looked up): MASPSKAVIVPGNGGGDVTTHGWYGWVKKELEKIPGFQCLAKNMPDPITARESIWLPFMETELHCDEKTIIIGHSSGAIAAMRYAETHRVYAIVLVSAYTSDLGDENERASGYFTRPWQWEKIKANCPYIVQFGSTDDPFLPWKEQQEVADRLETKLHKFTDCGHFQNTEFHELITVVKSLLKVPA
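Test system – recombinant human RBBP9 · Input – RBBP9 2.5 µM in dispensing solution, pre-mixing · Medium – Tris buffer pH 8.0, NaCl, Pluronic · Schedule – preincubation 30 min plus labeling 45 min at 25 °C · Measured by – fluorescence polarization · Measure – % inhibition · Controls – DMSO and no-protein wells · Replicates – one well per compound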
WT yeast gro inh: growth inhibition of WT yeast, mitochondrial fusion screen; mitochondrial fusion phenotypic screen, WT strain; inhibition, % at 10 µM; actives 2.1% (n = 190,000); AID 1362; in the data active means inhibition above about 58%; tested in S. cerevisiae
p47phox inh: p47phox (human) inhibition | p47phox/p22phox peptide binding, fluorescence polarization, 2 h | inhibition, % at 24.7 µM | actives 0.53% (n = 220,000) | AID 1274;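 further: 0% = p47phox with labelled peptide and 100% = labelled peptide alone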
Target sequence (P14598 whole entry, looked up): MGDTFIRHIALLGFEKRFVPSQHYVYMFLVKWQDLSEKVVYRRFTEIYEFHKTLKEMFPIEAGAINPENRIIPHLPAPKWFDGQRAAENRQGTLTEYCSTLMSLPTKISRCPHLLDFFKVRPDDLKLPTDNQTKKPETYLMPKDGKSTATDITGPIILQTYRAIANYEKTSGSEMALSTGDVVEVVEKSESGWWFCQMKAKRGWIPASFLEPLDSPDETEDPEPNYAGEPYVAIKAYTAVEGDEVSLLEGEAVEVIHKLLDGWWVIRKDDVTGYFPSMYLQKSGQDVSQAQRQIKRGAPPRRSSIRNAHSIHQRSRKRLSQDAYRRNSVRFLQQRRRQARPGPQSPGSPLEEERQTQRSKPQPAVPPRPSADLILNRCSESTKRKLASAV
* hit, by the source's call; nt = not tested or not shown; ! = not active in a repeat; [ ] = another dose, or the depositor's remark.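 How the source made its calls, unless noted: active means inhibition above about 30% (limit read from the data); inactive means the rest.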

SMILES | eIF4E-4G inh | 14-3-3 Bad PPI | EBV gp42 inh | RBBP9 inh | WT yeast gro inh | p47phox inh
O=C1CCCN1CCCNCC(=O)N1c2ccccc2Sc2ccccc21 | -9.6 | 78.9* | -21.2 | -8.6 | -36.5 | -3.6
COCCCNC(=S)N1CCCN(c2nc3c(C)c(C)ccc3cc2C#N)CC1 | -3.0 | -9.1 | -4.8 | -0.4 | 68.5* | -16.4
S=c1nc(SCc2ccccc2)[nH]c2ccccc12 | -0.8 | -11.8 | -19.2 | -2.0 | 61.7* | -0.5
Cc1nc(C(=O)NCc2ccccc2)sc1C1(C)CC(c2ccccc2)=NO1 (configuration not stated) | 1.5 | 0.8 | -5.9 | nt | nt | -4.8
COc1cc(/C=C2/SC(=S)N(C)C2=O)ccc1OC(=O)c1ccco1 | -0.8 | 2.6 | -73.5 | -9.9 | -8.9 | -50.5
CC(C)(C)c1ccc(S(=O)(=O)Nc2ccccn2)cc1 | 2.6 | 2.9 | -22.3 | -9.8 | 7.8 | -7.1
C/C(=N\OCC(=O)Nc1ccccc1Br)c1cccs1 | -1.0 | -7.4 | -2.5 | -9.1 | -3.3 | -7.2
CC(C)OC(=O)c1c(-c2ccc(C(C)C)cc2)csc1NC(=O)C1CCCO1 (configuration not stated) | -1.1 | -2.4 | -18.3 | -1.0 | 69.6* | -11.3
S=c1[nH]nc(COc2ccc(Cl)cc2)n1C1CCCCC1 | -2.3 | -15.2 | -5.9 | -2.8 | 25.2 | 2.7
O=C(/C=C/c1ccco1)NC(=S)NNC(=O)c1ccco1 | 2.5 | 1.6 | -15.7 | -8.1 | 1.7 | -10.0
O=C(Nc1cccc(NC(=O)C2CCCO2)c1)c1ccco1 (configuration not stated) | -4.3 | -1.9 | -8.4 | -7.0 | -22.2 | 3.0
CC(NCC(O)COCCC12CC3CC(CC(C3)C1)C2)c1ccccc1 (configuration not stated) | 5.2 | -5.3 | -13.6 | 0.3 | 75.9* | -21.5
COc1ccccc1-c1cc(C(F)(F)F)nc(NCc2ccco2)n1 | -3.8 | -14.3 | -18.8 | 1.4 | 60.0* | -30.4
Cc1ccc(NS(=O)(=O)c2ccc(N3C(=O)CCC3=O)cc2)cc1 | 2.4 | 5.7 | -16.6 | 3.7 | -5.8 | -14.0
CC1CCN(C(=O)CSc2ccc(-c3ccccc3)nn2)CC1 | -3.5 | -11.1 | 2.7 | -3.3 | -1.0 | -4.0
COc1ccc(OCCC(=O)N2CCCCC2)cc1 | -1.2 | -4.9 | -22.3 | -4.5 | 88.0* | -3.9
CC(=O)c1ccc(S(=O)(=O)N2CCCCC2C(=O)O)cc1 (configuration not stated) | -1.9 | -2.9 | -14.5 | 5.7 | -17.7 | -2.5
CCOc1ccc(N2C(=O)CC(Sc3nnnn3-c3ccccc3)C2=O)cc1 (configuration not stated) | 5.8 | -11.5 | -14.2 | -4.4 | 58.9* | -6.0
CCCCCCn1ccc(=N)cc1 | 13.7 | 4.2 | -8.7 | -4.9 | -0.6 | -16.7
CC(=O)C1C(=O)c2c(cccc2[N+](=O)[O-])C1=Nc1ccc(S(N)(=O)=O)cc1 (configuration not stated) | -2.5 | -6.7 | 9.3 | -1.4 | 2.0 | 8.4
CCN(CC)C(=S)Nc1ccc(Cl)c(Cl)c1 | 1.2 | 16.7 | -7.3 | -13.0 | 16.9 | 2.5
Cc1cc(=O)oc2cc(OCc3ccc(C(=O)OCC(=O)NC4CCS(=O)(=O)C4)cc3)ccc12 (configuration not stated) | 6.6 | 30.3 | -2.7 | 1.5 | nt | -60.9
Cc1cccc(N2CCN(C(=O)c3ccc(Cl)c(S(=O)(=O)NCc4ccco4)c3)CC2)c1C | 4.3 | -16.1 | -17.4 | -1.4 | 74.2* | -17.9
COc1ccc(Cl)cc1NC(=O)CN(C)CC(=O)Nc1ccccc1N1CCOCC1 | 4.4 | -7.0 | -11.6 | -9.1 | 17.1 | -4.6
CC1CCN(C(=S)c2ccccc2O)CC1 | 30.7*[fluorescence artefact?] | -8.0 | -27.3 | -7.6 | -23.7 | -8.2
SMILES | eIF4E-4G inh | 14-3-3 Bad PPI | EBV gp42 inh | RBBP9 inh | WT yeast gro inh | p47phox inh
O=C(O)C1CCN(c2ccc(S(=O)(=O)N3CCOCC3)cc2[N+](=O)[O-])CC1 | -5.4 | 88.6* | 5.0 | -1.3 | 5.1 | 68.8*
Cc1cc(C)n(-c2nc3ccccc3nc2N2CCC(C)CC2)n1 | 2.5 | 12.9 | -12.4 | -6.0 | -5.2 | -9.0
COc1nc(Nc2nc3ccccc3c(=O)[nH]2)nc2ccc(C)cc12 | -36.7 | 48.1 | -18.1 | 10.1 | nt | 31.1*
CC1Cc2ccccc2N1C(=S)NC(=O)c1cccc(Br)c1 (configuration not stated) | 17.1 | -13.4 | 8.3 | -6.0 | 59.7 | -7.7
COc1ccc(C2=Nc3cccc4cccc(c34)N2)cc1 | -6.5 | -12.8 | -16.6 | -4.2 | 65.7* | -19.8
CC1Cc2ccccc2N1C(=O)CO/N=C/c1ccccc1OC(F)F (configuration not stated) | 0.2 | 1.4 | -1.4 | -4.2 | 1.6 | -14.9
Cc1ccc(-c2nnn(CC(=O)Nc3nnc(C(C)C)s3)n2)cc1 | -1.0 | -1.3 | 5.6 | -4.1 | -7.1 | -12.6
COCCn1c(N)c(C(=S)NC(=O)c2cccs2)c(=O)[nH]c1=O | -4.3 | 6.7 | -9.6 | -10.4 | nt | -17.8
COC(=O)Nc1ccc2c(c1)N(C(=O)CCN1CCN3CCCC3C1)c1ccccc1CC2 (configuration not stated) | -14.0 | 72.2*! | -18.6 | -8.1 | -3.2 | -18.0
CN(C)c1nc(-c2cccs2)cc(C(F)(F)F)c1C#N | 2.2 | 2.9 | -9.2 | -7.4 | nt | 58.0*
Cc1ccc(Nc2nc3ccccc3nc2-n2nc(C)cc2C)cc1 | 51.9* | 5.7 | 7.4 | -9.0 | -7.9 | 2.6
CCc1nnc(NC(=O)c2ccc(S(=O)(=O)N(CC(C)C)CC(C)C)cc2)o1 | 1.5 | 13.6 | -26.1 | -14.3 | 71.8* | 2.6
CCOC(=O)c1c(-c2ccc(F)cc2)csc1NC(=O)C1CCCO1 (configuration not stated) | -0.1 | -1.7 | -20.2 | -7.4 | 39.6 | -5.6
Oc1c(Br)cc(Br)cc1CNc1ccc(F)cc1 | -1.2 | -10.9 | 2.9 | -2.8 | 83.0* | -8.3
c1ccc(C2=NN(c3ccccc3)CC2)cc1 | 11.6 | -4.7 | -7.7 | -11.6 | nt | -6.0
Cc1ccc(Nc2nnc(SCC(=O)NC(Cc3c[nH]c4ccccc34)C(=O)O)s2)cc1 (configuration not stated) | -1.1 | -15.4 | 2.2 | -7.7 | -6.6 | -9.5
COc1ccccc1NC(=O)COc1ccc(/C=N/NC(=O)CSCc2ccc(Cl)cc2)cc1 | -31.2 | 44.0 | -9.2 | 4.2 | -48.4 | 15.4
CCOc1ccc(Br)cc1C1C(C(=O)OC)=C(N)Oc2cc(N(C)C)ccc21 (configuration not stated) | -2.2 | 8.2 | -17.3 | 4.5 | 58.6* | -68.2
CCOc1ccccc1CNCc1ccc(F)cc1 | 0.8 | -3.3 | 2.3 | -2.7 | 4.3 | -7.9
CCOC(=O)c1ccc(NC(=S)NCCC2=CCCCC2)cc1 | -3.1 | 9.3 | 8.0 | -5.0 | 14.0 | -3.1
Cc1nn(-c2ccccc2)c(N)c1N=Nc1ccc(Cl)cc1 | 0.2 | 6.9 | -7.2 | -0.3 | 81.2* | 5.1
COc1ccc(-c2csc3nc(C)nc(N4CCC(C)CC4)c23)cc1OC | 3.5 | -17.3 | 7.5 | -1.9 | 63.0* | -7.9
CN(CCCN1CCOCC1)Cc1cn(C)nc1-c1ccccc1F | 1.6 | 2.8 | -3.0 | 6.5 | 6.3 | 0.2
O=c1[nH]c(CNCc2cccnc2)nc2ccccc12 | -3.6 | -12.0 | -0.6 | 4.4 | -3.2 | -90.1
Cc1ccc(SC(C)C(=O)Nc2ccccc2-c2ccccc2)cc1 (configuration not stated) | 3.4 | -0.7 | -2.9 | -2.7 | 78.3* | -1.6
COc1cc(/C=N/NC(=O)CC2(C)OCCCO2)ccc1OCc1ccc(Cl)cc1Cl | 8.7 | -3.2 | 8.8 | -5.5 | 23.2 | -9.1
